KCNK3 block: human KCNK3 channel inhibitors, primary screen, CHO cells, FluxOR thallium flux, B-score; B-score at 10 µM; 340,000 compounds, 0.84% hits; FluxOR fluorescence; active compounds read low; Potassium channel subfamily K member 3 (Homo sapiens), O14649;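 active means B-score under library mean minus 4 SD, starting fluorescence ratio at most library mean plus 5 SD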;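 further: more negative B-score means stronger inhibition of thallium flux through KCNK3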
KCNQ1 inh: inhibitors of human KCNQ1 channel, primary screen, cell-based, thallium flux, high-throughput. 310,000 compounds, 1.3% hits. B-score at 10 µM. CHO-K1 KCNQ1, FluxOR thallium flux fluorescence; active compounds read high;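 active means compounds whose thallium flux B-score, printed positive for inhibition, exceeds three library SD while starting fluorescence stays within three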;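 further: channel opened by potassium depolarization with thallium stimulus after 20 min compound exposure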
hERG rescue: hERG rescue from dofetilide block, primary screen, cell-based, CHO-hERG, FluxOR thallium flux, dofetilide IC70; Voltage-gated inwardly rectifying potassium channel KCNH2 (Homo sapiens), Q12809; dofetilide IC70 present; activation (rescue from dofetilide block), less the hit threshold, % at 10 µM; 310,000 compounds, 0.51% hits; AID 1511, 2009;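 active means activation above the mean of controls blocked by dofetilide plus 5 SD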;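 further: thallium influx through hERG after potassium depolarization seen as dye fluorescence rise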
KCNK9 inh: KCNK9 potassium channel inhibitors, primary screen, HEK293 cells, thallium flux; B-score at 10 µM; 310,000 compounds, 1.2% hits; FluxOR thallium flux fluorescence; active compounds read low;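 active means ratio B-score over 3 SD below the library mean, with starting fluorescence within 5 SD of its mean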;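 further: negative B-score means less thallium flux so channel inhibition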
Target sequence (Q9NPC2 whole entry, looked up): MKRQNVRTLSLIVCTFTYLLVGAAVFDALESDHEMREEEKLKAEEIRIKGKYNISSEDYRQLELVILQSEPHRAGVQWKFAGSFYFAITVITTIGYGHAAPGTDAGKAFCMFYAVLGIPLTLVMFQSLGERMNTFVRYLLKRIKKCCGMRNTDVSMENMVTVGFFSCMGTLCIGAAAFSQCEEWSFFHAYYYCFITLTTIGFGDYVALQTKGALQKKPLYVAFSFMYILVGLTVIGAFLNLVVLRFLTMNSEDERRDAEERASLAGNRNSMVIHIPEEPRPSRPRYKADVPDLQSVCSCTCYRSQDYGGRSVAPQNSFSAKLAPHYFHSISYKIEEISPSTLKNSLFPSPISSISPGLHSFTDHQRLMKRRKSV
KCNQ1 pot: potentiators or activators of KCNQ1 channel, primary screen, cell-based, thallium flux, high-throughput; Potassium voltage-gated channel subfamily KQT member 1 (Homo sapiens), P51787; CHO-K1 KCNQ1, thallium flux FluxOR fluorescence; active compounds read high; 310,000 compounds, 0.35% hits; B-score at 10 µM;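 active means fluorescence ratio B-score, a plate-corrected score, at least three library SD, with initial intensity B-score within 5 SD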
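Doses: Single concentration per compound, DMSO matched to controls | Test system: KCNQ1-transfected CHO-K1 cells | Timing: 90 min dye loading and 20 min compound exposure, both at room temperature | Measured by: Kinetic FluxOR thallium fluorescence, 10-s 1-Hz baseline, 110-s post-stimulus read | Medium: Assay buffer with matched DMSO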
KCNK3 confirm: retest of human KCNK3 channel inhibitors, confirmation, CHO cells, FluxOR thallium flux, triplicate; shares compounds with KCNK3 block; FluxOR fluorescence; 0% buffer, 100% carvedilol maximal block; ratio percent of control, % at 10 µM; 2,400 compounds, 99% hits; AID 651638, 2012;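 active means ratio percent of control, averaged over triplicates, above buffer control mean plus 5 SD, cut at about 64% in these data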;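 further: ratio is the fluorescence rise from min to max over baseline after thallium stimulus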
KCNK3 uninduced: thallium flux inhibition in non-induced cells, primary screen, counter-screen for KCNK3 inhibitor project, cell-based, non-induced KCNK3 line, FluxOR thallium, triplicate. thallium flux ratio (lower = more inhibition) at 10 µM. shares compounds with KCNK3 block. 2,400 compounds, 40% hits. non-induced KCNK3 parental cells; active compounds read low;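 active means thallium flux ratio, averaged over three wells, more than 5 SD below the buffer control mean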;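 further: host cells are CHO cells without KCNK3 induction; ratio is peak minus trough fluorescence over baseline then normalized to buffer controls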
* = called active by the depositor; i = inactive; . = no result shown. Most compounds without a hit are left out; they make up all but 3.1% or so of the library.

SMILES	KCNK3 block	KCNQ1 inh	hERG rescue	KCNK9 inh	KCNQ1 pot	KCNK3 confirm	KCNK3 uninduced
COc1cc(Cl)c(C)cc1NC(=O)CN(C)Cc1cccc(OC)c1OC	-13*	i	-8	i	i	99*	i
COc1ccc(OCC(O)CN2CCC(CN3C(=O)c4cccc5cccc(c45)C3=O)CC2)cc1 (centres undefined)	i	i	-8	i	i	.	.
COc1ccc(-c2csc(N(CC3CCCO3)C(=O)c3cccs3)n2)cc1 (centres undefined)	-10*	i	-14	i	i	117*	i
N#CCc1nn(Cc2ccc(F)cc2)c(=O)c2ccccc12	-9*	i	-4	i	i	94*	i
Cc1cc(C(=O)Cn2nnc3ccccc3c2=O)c(C)n1Cc1cccs1	-9.1*	i	-2	i	i	111*	i
CCc1nnc(NS(=O)(=O)c2ccc(NC(=O)c3cccc(OC)c3)cc2)s1	i	i	-7	i	i	.	.
COC(=O)c1ccccc1NC(=O)c1ccc(COc2cc(C)cc(C)c2)o1	-9.5*	i	-7	i	i	87*	i
CC(=O)c1c(N2CCCCC2)nc(=S)n(Cc2ccccc2)c1C	i	i	-11	i	i	.	.
Cc1ccc(S(=O)(=O)Nc2ccccc2C=Nc2cccc(C)c2C)cc1	i	i	-5	i	i	.	.
O=C(c1ccc(-c2ccccc2)cc1)C1CCCN(Cc2ccncc2)C1 (centres undefined)	-10*	i	-24	i	i	129*	i
COc1ccc(Nc2nnc(-c3ccc(O)cc3)c3ccccc23)cc1	-8.9*	i	-14	i	i	98*	i
N#Cc1ccccc1Sc1ccccc1C(=O)OCc1nnc(-c2ccccc2)o1	-9.9*	i	-8	i	i	78*	i
CC(OC(=O)CN1C(=O)c2ccccc2C1=O)C(=O)NC1CCCCC1 (centres undefined)	i	i	-3	i	i	.	.
COc1ccc(OC)c(-c2csc(NC(=O)Cc3ccccc3F)n2)c1	i	i	-7	-6.7*	i	98*	i
Cc1ccc(C)c(N2CCN(C(c3ccc(N(C)C)cc3)c3nnnn3C(C)(C)C)CC2)c1 (centres undefined)	i	i	-11	-8.1*	i	122*	0.15*
CCOC(=O)c1c(C)[nH]c(C)c1C(=O)COC(=O)[C@@H](NC(=O)c1ccccc1OCC)C(C)C	-9.1*	i	-13	i	i	104*	i
O=S(=O)(c1ccccc1)N1CCN=C1SCc1c(F)cccc1Cl	-11*	i	-19	i	i	121*	0.14*
O=C(Nc1ccccc1)N(Cc1ccccc1)CC(O)C(F)(F)F (centres undefined)	i	i	-12	i	i	.	.
COc1cccc(NC(=O)CN(C)C(=O)C2CC(=O)N(CCc3ccc(OC)c(OC)c3)C2)c1 (centres undefined)	i	.	.	.	.	.	.
CCOC(=O)c1c(CSCc2ccccc2)oc2ccc(O)c(CN(C)C)c12	-9.3*	i	-29	i	i	123*	i
Cc1cc(C)n2nc(SC(C)C(=O)N(C)C3CCCCC3)nc2n1 (centres undefined)	i	.	.	.	.	.	.
O=C(Nc1ccccc1N1CCN(c2ccccc2)CC1)c1ccccc1F	-9.7*	i	-2	i	i	125*	0.11*
COc1ccc(/C=N/NC(=O)c2cccnc2)c2ccccc12	i	i	-3	i	i	.	.
CCCn1c(-c2ccccc2)cc(SC)c(C#N)c1=O	i	i	-4	i	i	.	.
CN1OC[C@@H]2CN(C(=O)CCc3ccccc3)[C@H](c3cccc(-c4ccc(C#N)cc4)c3)C[C@@H]21	i	.	.	.	.	.	.
SMILES	KCNK3 block	KCNQ1 inh	hERG rescue	KCNK9 inh	KCNQ1 pot	KCNK3 confirm	KCNK3 uninduced
O=C(Nc1ccc(Cl)cc1)c1ccc(OCC2CCCO2)cc1 (centres undefined)	i	i	-6	i	i	.	.
COC(=O)[C@@]1(C)[C@H]2C(=O)N(Cc3ccccc3)C(=O)[C@H]2[C@H]2CN=C(SCC(=O)c3ccccc3)N21	i	.	.	.	.	.	.
O=C(COc1ccc([N+](=O)[O-])cc1)Nc1ccc2c(c1)nc1n2CCOC1	i	i	1	i	i	.	.
CCOC(=O)c1ccccc1NC(=S)N1CCC(C)CC1	i	i	-6	i	i	.	.
CC(C)(C)c1ccc(OCC(=O)N/N=C/C2CC=CCC2)cc1 (centres undefined)	-10*	i	-5	-7.2*	i	96*	i
O=C(COC(=O)c1ccc(Sc2ccccc2)c([N+](=O)[O-])c1)NC1CCCc2ccccc21 (centres undefined)	i	i	-12	i	i	.	.
C(=NN=C(NN=Cc1cccs1)NN=Cc1cccs1)c1cccs1	-15*	.	.	.	.	123*	i
COc1ccc(CCn2c(=N)c(C(=O)NC3CCCC3)cc3c(=O)n4cccc(C)c4nc32)cc1	-13*	13*	-36	i	i	114*	i
CC(NC(=S)Nc1ccc(F)cc1)c1ccccc1 (centres undefined)	i	i	-2	i	i	.	.
Cc1sc2ncnc(N3CCN(Cc4ccccc4)CC3)c2c1-c1ccccc1	-9.6*	i	-13	i	57*	112*	0.16*
Cc1[nH]n(-c2ccccc2)c(=O)c1Sc1ccc(Cl)cc1	i	i	-12	i	i	.	.
S=C(c1ccc(-c2cc(Cl)ccc2Cl)o1)N1CCOCC1	-8.9*	i	-9	i	i	126*	0.14*
CC(C)(C)c1ccc(C(=O)NC2CCS(=O)(=O)C2)cc1 (centres undefined)	i	i	-5	i	i	.	.
OCC[C@@H]1C[C@@H](O)[C@H](O)[C@@]2(CCCc3ccccc3O2)O1	i	i	-7	i	i	.	.
C[C@H](CO)N1C[C@H](C)[C@@H](CN(C)S(=O)(=O)c2ccc(F)cc2)Oc2c(NS(=O)(=O)c3ccc(F)cc3)cccc2C1=O	i	.	.	.	.	.	.
CC(Cc1cccs1)NC(=O)Nc1ccccc1 (centres undefined)	-9*	i	-6	i	i	90*	i
CCCc1nn(-c2cc(Cl)ccc2OC)c2c1C(=O)CC(C)(C)C2	-11*	i	-8	i	i	87*	i

Screening data as filed in PubChem.
